The full list was thinned out, with hits kept by preference.
INS promoter act: activators of insulin promoter-driven GFP, primary screen, imaging, TRM-6 cells, eGFP reporter, cell count; plate-scaled: unstimulated 0, stimulated control 100; activation, % at 2 µM; 130,000 compounds, 0.81% hits;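 active = activation at 2 µM above a set limit, confirmed on inspection of the cell images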;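 note: share of cells whose green reporter signal exceeds an intensity cutoff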
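Test system: human fetal islet-derived TRM-6 cells with tamoxifen-inducible insulin promoter–eGFP reporter. Compound dosing: 2 µM final, single concentration. Incubation: tamoxifen pre-incubation 15 h overnight, then compound exposure 48 h at 37 °C. Signal: fixed-cell fluorescence microscopy, eGFP plus Hoechst.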
* = called active by the depositor.

SMILES | INS promoter act
CCc1c(C)nc(N)n2c(SCC(=O)N3CCCC(C)C3)nnc12 (stereo not drawn) | 182*
Oc1[nH]c2ccccc2c1C=Nc1ccc2c(c1)OCCO2 | 156
CN(C)CCCN(C(=O)c1ccco1)c1nc2ccc(Cl)cc2s1 | 0
O=C(CSc1nn(-c2ccccc2)c(=S)s1)Nc1ncccn1 | 377*
CC(=O)Nc1ccc(NC(=O)C(C)O/N=C/c2cccc([N+](=O)[O-])c2)cc1 (stereo not drawn) | -8
O=C(CCCCCCCC(=O)NCC1CCCO1)NCC1CCCO1 (stereo not drawn) | -3
Cc1cc(=O)[nH]c2c(N=Nc3ccc(O)cc3)c(N)nn12 | 383*
COC(=O)C1=C(C)N(c2cc(C)cc(C)c2)/C(=C/c2ccco2)C1=O | 10
c1ccc(Nc2nc(-c3cccnc3)cs2)nc1 | 0
CCn1c(SCC(=O)NCc2cccs2)nc2c1c(=O)n(C)c(=O)n2C | -9
O=C(NCc1ccc(Cl)cc1)c1ccc(Br)o1 | -5
CC(=NCCCNC1CCCCC1)C1=C(O)CC(C)(C)CC1=O | 89*
Cc1sccc1C1C(C#N)=C(N)SC(N)=C1C#N | 276
NC(=O)c1nn(CC(=O)Nc2ccc3c(c2)OCO3)cc1[N+](=O)[O-] | 136
COc1ccccc1NC(=O)C/C(N)=N/O | -4
O=C(COC(=O)c1cc(-c2cccs2)nn1-c1ccccc1)Nc1ccc(Cl)c([N+](=O)[O-])c1 | 6
Cc1ccccc1N(CC(=O)NCC1CCCO1)C(=O)C1(C)CC(=O)N=C2C=CC=CN21 (stereo not drawn) | -4
O=C1CCC(C(=O)Nc2cccc(Oc3ccccc3)c2)=NN1 | 9
COc1ccc(CNC(=O)CN2C(=O)NC3(CCCCCC3)C2=O)cc1OC | 244*
c1cncc(C(c2nnnn2C2CCCC2)N2CCN(Cc3ccc4c(c3)OCO4)CC2)c1 (stereo not drawn) | 119
COc1ccccc1N1CCN(S(=O)(=O)CC23CCC(CC2=O)C3(C)C)CC1 (stereo not drawn) | 0
Cc1ccc([N+](=O)[O-])cc1S(=O)(=O)N1CCNCC1 | 5
CCCSc1nnc(CN2CCOCC2)n1C | 419*
COc1ccc2c(c1)c(=O)c(C(=O)c1ccccc1)cn2Cc1ccc(C)cc1 | -7
Cc1cc(C)nc(N/N=C/c2ccccc2)n1 | -18
SMILES | INS promoter act
O=C(/C=C/c1c(Cl)nc2ccccn12)Nc1ccc(F)cc1 | -4
CCN1CCCC1CNS(=O)(=O)c1ccc(C(=O)Nc2ccccc2)cc1 (stereo not drawn) | 500*
O=P(OCC1CC1)(c1ccccc1)c1ccccc1 | 4
CCOC(=O)c1c(NC(=O)COC(=O)c2nc(Cl)ccc2Cl)sc2c1CCC2 | -3
O=C(Cc1cccs1)Nc1ccc(N2CCOCC2)cc1 | 114
COc1ccc(S(=O)(=O)N2CCOCC2)c(Cl)c1Cl | -7
CS(=O)(=O)c1ccc(C(=O)N2CCN(Cc3ccccc3)CC2)cc1 | 0
C=CCn1c(Oc2cccc(C)c2)nc2c1c(=O)n(C)c(=O)n2C | 0
CCOC(=O)c1ccccc1NCN1C(=O)CSC1=O | 4
C=CC[C@H]1CC(Cc2ccccc2)=C[C@H](CC=C)N1 | 151
COc1ccc(N2CCN(S(=O)(=O)c3ccc(Cl)s3)CC2)cc1 | 2
COc1ccc(CNC(=O)C(c2ccc(C)cc2)N(Cc2cccs2)C(=O)c2ccc3c(c2)OCCO3)cc1 (stereo not drawn) | 4
O=[N+]([O-])c1cc([N+](=O)[O-])c2n[nH]c(-c3ccccc3)c2c1 | 8
O=C(c1cc2ccccc2oc1=O)N(Cc1ccco1)CC1CCCO1 (stereo not drawn) | -6
COc1ccc(C)cc1NC(=O)CSc1nnc(CC(=O)Nc2ccccc2C)n1C | -67
COc1ccc(OC)c(CNC(=O)C2CCN(S(C)(=O)=O)CC2)c1 | 146
N#CCCn1ncn(-c2ccccc2)c1=S | 173*
O=C(CCNC(=O)c1ccc(Br)o1)NCc1ccccn1 | -10
COc1ccccc1OCC(=O)Nc1ccc(N2CCCCC2)cc1 | -9
Cc1[nH]nc2ncc(C(=O)c3ccccc3O)cc12 | -80
Brc1ccc(-c2cn3c(n2)CCc2ccc4cccnc4c2-3)cc1 | 8
Cc1ccc(-c2ccc(CCC(=O)O)n2-c2cccc(O)c2)cc1 | 291*
Cc1ccc(C(=O)N/N=C2\CCCc3ccccc32)c(C)c1 | 0
CC(O)Cc1nsc(NC(=O)c2ccc(Br)o2)n1 (stereo not drawn) | -9
NS(=O)(=O)c1ccc(CCNC(=O)c2cccnc2)cc1 | 253
SMILES | INS promoter act
COc1ccc(S(=O)(=O)N(C)CC(=O)N2CCOCC2)cc1Cl | 462*
CC(=O)Nc1ccc(C(=O)N2CCCC2)cc1 | -5
Cc1ccccc1Nc1nc(N)nc(CN(C)Cc2ccccc2Cl)n1 | 0
Cc1ccc(C(=O)N/C(N)=N/c2nc3ccccc3o2)cc1 | -4
COc1cc(OC)nc(NC2OC(=O)c3ccccc32)n1 (stereo not drawn) | -47
CC(=O)Nc1cccc(OCC(O)Cn2cnc3ccccc32)c1 (stereo not drawn) | 9
Cc1ccccc1CS(=O)(=O)c1nnc([C@H](Cc2ccccc2)NC(=O)OC(C)(C)C)o1 | -78
CC(C)c1cc(N=NC(N)=O)cc(C(C)C)c1O | -5
CCOC(=O)C(NC(=O)c1ccc(OC)cc1)(OCC1(CC)COC1)C(F)(F)F (stereo not drawn) | -7
CS(=O)(=O)N(CC(N)=O)c1cccc(Br)c1 | 514*
CN(C)S(=O)(=O)c1cccc(NC(=O)Cn2cc(C(F)(F)F)cc(Cl)c2=O)c1 | 7
Cc1ccc(CN2CCN(C(=O)c3ccco3)CC2)cc1 | 422*
Cc1ccc(S(=O)(=O)N2CCN(C(=O)COc3ccc(NC(=O)c4ccco4)cc3)CC2)cc1 | 107
CCOC(=O)C1CCCN(S(=O)(=O)c2ccc(C)cc2)C1 (stereo not drawn) | 0
COc1ccc(OC)c(NC(=O)C2CCCN(S(=O)(=O)c3cccc4nsnc34)C2)c1 (stereo not drawn) | 0
Cc1c(N)cc[n+](CC(=O)c2ccccc2)c1C | 0
